# Screens as filed in PubChem BioAssay.
# GSK3A inh – inhibitors of human GSK-3 alpha kinase; P49840; ADP-Glo luminescence, 60 min; inhibition, % at 10 µM; 320,000 tested, 0.1% active; AID 2650;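 active = more than half of replicates show inhibition above 20%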;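 note: GST-tagged GSK-3 alpha with peptide substrate and 25 µM ATP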
# CDK5 p35 inh – CDK5/p35 (human) kinase inhibition. Q00535+Q15078. Recombinant CDK5/p35, ADP-Glo luminescence, 60 min. inhibition, % at 10 µM. 330,000 tested, 0.01% active;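 active = highest replicate inhibition of at least 50% and at least 75% of replicates reaching 50%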
# GSK3beta inhib – blocks human GSK3beta kinase activity. AID 2097. GST-GSK3beta kinase, ADP-Glo luminescence, 60 min; stronger effect = lower value. activity score (negative = inhibition), % at 10 µM. P49841. 300,000 tested, 0.038% active;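 active = more than half of replicate wells score below -50%, meaning over 50% inhibition versus plate controls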
#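 test system = GST-tagged human GSK3beta kinase, cell-free | reagent = 25 µM ATP with peptide substrate | dosing = one dose of 10 µM per compound | schedule = 60 min reaction, RT | detection = luminescent ADP-Glo measurement of ADP formed | control set = DMSO neutral wells and GW8510 at 20 µM as positive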
# SR-BI DiI-HDL act – activators of SR-BI mediated HDL lipid uptake; 320,000 tested, 0.096% active; CHO ldlA[mSR-BI] cells, DiI-HDL uptake fluorescence, 3 h; 100 = double the neutral-control signal; activation, % at 12.5 µM;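 active = mean replicate activation of at least 60% and every replicate at or above 60%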
#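 Test system: SR-BI-overexpressing, LDLR-lacking CHO cells; Also added: labelled HDL, 10 µg/mL; Measured by: bottom-read cell fluorescence after medium removal, ex 550/em 595 nm; Timing: 3 h uptake period with compound, 37 °C; Buffer or medium: F12, 0.5% BSA, 25 mM HEPES; Doses: single compound concentration, delivered by pin transfer.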
# SR-BI DiI inh – inhibitors of mouse SR-BI mediated HDL lipid uptake | Q61009 | ldlA[mSR-BI] CHO cells, DiI-HDL uptake fluorescence, 3 h | inhibition, % at 12.5 µM | 320,000 tested, 0.96% active | AID 488896;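 active = mean replicate inhibition of at least 70% and a set share of replicates each scoring 70 or more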
# Target sequence (Q61009 whole entry, looked up): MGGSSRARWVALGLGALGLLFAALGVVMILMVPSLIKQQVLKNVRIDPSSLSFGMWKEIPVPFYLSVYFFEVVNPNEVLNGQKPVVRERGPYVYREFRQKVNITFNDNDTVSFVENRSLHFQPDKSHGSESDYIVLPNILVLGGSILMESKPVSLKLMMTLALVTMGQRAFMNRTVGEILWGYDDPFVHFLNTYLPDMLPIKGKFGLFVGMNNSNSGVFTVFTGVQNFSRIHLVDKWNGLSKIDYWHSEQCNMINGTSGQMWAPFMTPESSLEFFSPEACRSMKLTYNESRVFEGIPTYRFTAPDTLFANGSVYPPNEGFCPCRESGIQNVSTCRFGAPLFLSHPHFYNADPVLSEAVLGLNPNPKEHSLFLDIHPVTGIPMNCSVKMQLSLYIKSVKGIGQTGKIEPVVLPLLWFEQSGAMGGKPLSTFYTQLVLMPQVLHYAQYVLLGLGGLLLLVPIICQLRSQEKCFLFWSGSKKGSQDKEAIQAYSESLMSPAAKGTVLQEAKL
# Numbers stand for hits; – = inactive; ? = inconclusive; · = no result given. The list is not random: actives were taken first. Their share in the collection is about 1.1%.
SMILES,GSK3A inh,CDK5 p35 inh,GSK3beta inhib,SR-BI DiI-HDL act,SR-BI DiI inh
CCOC(=O)c1c(-c2ccccc2)csc1NC(=O)/C(C#N)=C\c1ccc(O)c(OC)c1,·,–,·,–,85
Cc1cnc(NC(=O)c2ccc3ncsc3c2)s1,·,–,·,–,–
CCCCOc1ccc(-c2nnc(N)s2)cc1,–,–,–,–,–
CCn1c2ccccc2c2cc(NC(=O)c3ccco3)ccc21,–,–,–,–,82
COc1ccc(Cc2[nH]n3c(=O)c(Cl)c(C)nc3c2-c2ccccc2)cc1,–,–,–,–,–
Cc1c(/C=N\NC(=O)c2cccc(F)c2)cnn1C,–,–,–,–,–
COc1ccc2c(c1)OC[C@H]1[C@H]2N2C(=O)c3cc(OC)ccc3NC(=O)[C@@]2(C)[C@H]1c1ccccc1,–,–,·,–,73
CCOc1ccccc1NC(=O)c1cc(-c2cc(OC)c(OC)c(OC)c2)nc2ccccc12,–,–,–,–,72
Cc1c(S(=O)(=O)Nc2cccc3ccccc23)c(=O)n(C)c(=O)n1C,–,–,–,–,–
CN(C)CCOC1c2ccccc2CCc2ccc3ccccc3c21 (configuration not stated),–,–,–,436,–
Cc1ccc(-c2nc(N/N=C/c3ccccc3[N+](=O)[O-])c3ccccc3n2)cc1,·,–,–,–,87.3
COc1ccc(C(=O)O/N=C(\N)c2ccccn2)cc1,51,–,–,–,–
Cc1cc(N/N=C/c2ccc(O)cc2O)nc(-n2nc(C)cc2C)n1,–,–,–,–,94
CCOC(=O)N1CCN(CC(O)COc2ccc(C)cc2C(C)(C)C)CC1 (configuration not stated),–,–,–,–,–
COc1ccc(NC(=O)c2cc(C)nc3ccccc23)cc1S(=O)(=O)N1CCOCC1,–,–,·,–,–
CCOc1ccc(C(=O)Nc2cccc(-c3nc4cccnc4o3)c2)cc1Cl,–,–,–,–,83
CC(C)C[C@H](NC(=O)N1CC(=O)Nc2ccccc21)C(=O)N[C@@H](Cc1ccccc1)C(=O)O,–,–,–,–,–
CCOc1ccc(C(=O)Nc2nnc(NC(=S)Nc3ccccc3)s2)cc1,–,–,–,–,85
O=C1NC(=O)/C(=C/c2ccccn2)S1,–,–,–,–,–
Cc1ccc(-n2nc(C)cc2NC(=O)c2ccc(C)s2)cc1,–,–,–,–,87
CCCCN(CC)CCCNC(=O)c1cn(C)c2ccc(S(=O)(=O)N(C)C3CCCCC3)cc2c1=O,–,–,–,–,–
CCOc1cccc(/C=N/NC(=S)Nc2cc(S(=O)(=O)N3CCOCC3)ccc2N2CCOCC2)c1O,–,–,–,–,94
O=C(CNC(=O)c1ccc(OC(F)F)cc1)Nc1cccc(S(=O)(=O)N2CCCC2)c1,–,–,–,–,–
Cc1onc(-c2ccccc2Cl)c1C(=O)NCc1ccc(F)cc1,–,–,–,–,–
Cc1ccc(NC(=O)CCc2c(C)nn(-c3ccc(N4CCOCC4)nn3)c2C)cc1C,–,–,–,–,79
SMILES,GSK3A inh,CDK5 p35 inh,GSK3beta inhib,SR-BI DiI-HDL act,SR-BI DiI inh
O=C(/C=C/NNC(=O)c1ccccc1)c1ccc([N+](=O)[O-])cc1,–,–,–,–,122.8
COc1cc(/C=C2\NC(=S)N(C)C2=O)ccc1OCc1ccccc1F,–,–,–,–,77
CCNC(=O)COc1cccc(C(=O)NCc2ccccc2)c1,–,–,–,–,–
COc1cccc(NC(=O)c2sc3ncn(CC(=O)N4CCN(c5ccccn5)CC4)c(=O)c3c2C)c1,–,–,–,–,79
O=C(Cc1c[nH]c2ccccc12)N1CCN(S(=O)(=O)c2cccc(Cl)c2Cl)CC1,–,–,·,–,–
COc1ccc(Nc2sc(C(=O)c3ccc(Cl)cc3)c(N)c2C(=O)Nc2ccccc2OC)cc1,–,–,–,–,93
Cc1ccc(S(=O)(=O)NC(=O)NCCc2ccccc2)cc1,–,–,–,–,–
C=CCNC(=S)N1CCC(C(=O)c2ccc(F)cc2)CC1,–,–,–,–,–
COc1cc(-c2cc(C(=O)Nc3ccc(N4CCOCC4)cc3)c3ccccc3n2)cc(OC)c1OC,–,–,–,–,90
Cc1cc(C)c(S(=O)(=O)N2CCCOC2CNC(=O)C(=O)NCCc2c[nH]c3ccccc23)c(C)c1 (configuration not stated),–,–,–,–,–
O=[N+]([O-])c1ccc(NN=Cc2cc(Br)ccc2O)nc1,·,–,·,–,134.8
COc1ccc(Nc2nc(N)c([N+](=O)[O-])c(NCCO)n2)cc1,75.0,·,-52.8,·,·
COc1ccc2sc(-c3ccc(S(C)(=O)=O)cc3)c(C#CCO)c2c1,–,–,·,–,–
Cc1cccc(/C=N/NC(=O)c2ccc3c(c2)OCCO3)c1O,–,–,–,–,111
COC(=O)c1ccc2c(c1)C(C)(C)C(/C=C/c1ccc(O)cc1)=[N+]2C,–,–,–,–,?
COc1ccc(Br)cc1CN(C)C(=O)CNC(=O)c1ccc2ccccc2c1,–,–,–,·,·
C=CC[C@H](CC(=O)NCCO)C(=O)NCCOC(=O)[C@@H](CC=C)CC(=O)OC(C)(C)C,–,–,·,–,–
Cc1ccc(C)c(OCC(=O)NNC(=O)c2ccc(NC(=O)C3CC3)cc2)c1,·,–,–,–,74
O=C(Nc1ccc(Cl)c(S(=O)(=O)N2CCOCC2)c1)c1ccc2c(c1)OCCO2,–,–,–,–,72
O=C(COC(=O)c1ccc2c(c1)S(=O)(=O)N=C1CCCCCN12)NCc1cccs1,–,–,–,·,·
O=C(CC1S/C(=N/N=C/c2cccs2)NC1=O)Nc1ccccc1F (configuration not stated),–,–,–,–,80
COc1ccc(-c2[nH]ncc2N=Nc2cc(C)cc(C)c2)cc1,–,–,–,–,83.6
Cc1ccc(/C=C/c2nc3ccccc3s2)s1,–,–,–,–,101
O=C1c2cccc3cccc(c23)C(=O)N1CC1CCN(CC(O)COCc2ccc3c(c2)OCO3)CC1 (configuration not stated),–,–,–,–,70.2
CCCCCn1c(N)c(-c2nc3ccccc3s2)c2c([N+](=O)[O-])nn(C)c(=O)c21,–,–,–,–,83.9
SMILES,GSK3A inh,CDK5 p35 inh,GSK3beta inhib,SR-BI DiI-HDL act,SR-BI DiI inh
Cc1ccc(NC(=O)c2cc(=O)c3ccccc3o2)cc1S(=O)(=O)N1CCCCC1,–,–,–,–,80
COc1ccc(NC(=O)c2cc(C(C)C)on2)c(OC)c1,–,–,–,·,·
CCn1c(C)c(/C=N/Nc2nc3ccccc3s2)c2ccccc21,·,–,–,–,112
COc1ccc(NC(=O)CCn2c(=O)c3cccn3c3ccccc32)cc1,–,·,–,–,–
CN(C)S(=O)(=O)c1cccc(NC(=O)/C=C/c2ccccc2[N+](=O)[O-])c1,–,–,–,–,75
CC(=O)N1CCN(c2ccc(NS(=O)(=O)c3ccc(C)cc3)cc2)CC1,–,–,–,·,·
Cc1ccc(NC(=O)CCn2c(=O)c3cccn3c3ccccc32)c(C)c1,–,–,–,–,–
